Data on seven molecules can be found in ChEMBL document CHEMBL3763121, “Synthesis, biological evaluation and structural analysis of novel peripherally active morphiceptin analogs” (Bioorg Med Chem, 2016).

Active and inactive are the calls of the source. The calls are words filed in the database; no cut-off is given here. Where a SMILES comes first, the peptide text is derived from it.

Data set [1] has as its target Mu-type opioid receptor (Rattus norvegicus, UniProt P33535). Nature of the data set: Displacement of [3H]DAMGO from MOR in Wistar rat brain homogenate by scintillation counting analysis. Type of data set: tissue-based. The method in brief: (§1)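 Competitive radioligand displacement in brain homogenates from adult male Wistar rats: [3H]DAMGO for MOR, [3H][Ile5,6]deltorphin-2 for DOR. IC50 read from logarithmic dose–displacement curves and converted to Ki. Three independent experiments, each in duplicate.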
A general note: In a radioligand displacement assay an active substance lowers the binding of a labelled ligand.

The target of data set [2] is Delta-type opioid receptor (Homo sapiens) (UniProt P41143). Nature of the data set: Agonist activity at human recombinant DOR expressed in CHO cells at 1 uM by calcium mobilization assay. Type of data set: functional, cell-based. In general terms: Calcium assays in cells follow changes in intracellular calcium, usually with a dye or a luminescent sensor.
Delta-type opioid receptor (Homo sapiens), sequence (P41143 whole entry): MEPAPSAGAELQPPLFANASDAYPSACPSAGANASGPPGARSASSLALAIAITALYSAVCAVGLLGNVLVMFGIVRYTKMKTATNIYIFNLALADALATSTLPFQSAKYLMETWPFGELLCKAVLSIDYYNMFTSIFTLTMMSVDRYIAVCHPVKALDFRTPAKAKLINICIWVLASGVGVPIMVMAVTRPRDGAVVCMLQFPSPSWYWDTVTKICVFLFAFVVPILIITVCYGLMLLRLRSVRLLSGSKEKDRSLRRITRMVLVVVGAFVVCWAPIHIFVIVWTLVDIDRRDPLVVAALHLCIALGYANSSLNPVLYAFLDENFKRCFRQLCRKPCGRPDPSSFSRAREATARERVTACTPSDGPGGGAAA
Data set [3] has as its target T1, Mu-type opioid receptor (Homo sapiens, UniProt P35372). The data set is described as follows: Agonist activity at human recombinant MOR expressed in CHO cells by calcium mobilization assay. Type of data set: functional, cell-based.
A short description of data set [4]: Retention time of compound by RP-HPLC analysis. Type of data set: physicochemical. The procedure, abridged: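 Solvent A was 0.1% TFA in water and B was 80% acetonitrile with 0.1% TFA. Linear gradient of 0–100% B over 50 min at 1 ml/min.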
Data set [5] addresses Kappa-type opioid receptor (Cavia porcellus, UniProt P41144). Nature of the data set: Displacement of [3H]nor-BNI from KOR in Dunkin Hartley guinea pig brain homogenate by scintillation counting analysis. Type of data set: tissue-based. The procedure, abridged:
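KOR affinity measured by competitive displacement of [3H]nor-BNI in guinea pig brain membranes. IC50 taken from logarithmic dose–displacement curves and converted to Ki. Three independent experiments run in duplicate.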

Data set [6] addresses Delta-type opioid receptor (Rattus norvegicus, UniProt P33533). Nature of the data set: Displacement of [3H][Ile5,6]deltorphin-2 from DOR in Wistar rat brain homogenate by scintillation counting analysis. Type of data set: tissue-based. The method in brief: as §1
The target of data set [7] is T2, Kappa-type opioid receptor (Homo sapiens, UniProt P41145). Nature of the data set: Agonist activity at human recombinant KOR expressed in CHO cells at 1 uM by calcium mobilization assay. Type of data set: functional, cell-based.
T2 sequence (P41145 whole entry): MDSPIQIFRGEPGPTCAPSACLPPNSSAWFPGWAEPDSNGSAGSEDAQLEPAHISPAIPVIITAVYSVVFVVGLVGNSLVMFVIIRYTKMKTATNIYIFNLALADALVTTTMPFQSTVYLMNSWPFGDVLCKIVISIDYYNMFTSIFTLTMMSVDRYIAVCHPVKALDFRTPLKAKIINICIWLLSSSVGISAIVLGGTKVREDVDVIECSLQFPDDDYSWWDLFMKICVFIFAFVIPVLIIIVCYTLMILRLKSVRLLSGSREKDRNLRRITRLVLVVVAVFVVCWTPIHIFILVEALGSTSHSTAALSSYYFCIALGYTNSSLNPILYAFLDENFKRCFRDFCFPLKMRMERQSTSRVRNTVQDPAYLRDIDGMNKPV
The target in data set [8] is T2, Kappa-type opioid receptor. The data set is described as follows: Agonist activity at human recombinant KOR expressed in CHO cells by calcium mobilization assay. Type of data set: functional, cell-based. The method in brief:
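CHO cells stably co-expressing human recombinant KOR and the C-terminally modified chimeric G protein Gαqi5. Calcium mobilization read-out. Concentration–response curves fitted with a sigmoidal equation that includes baseline, Emax and Hill coefficient. Potency reported as pEC50, the negative log molar concentration giving 50% of the maximal effect. Efficacy reported as intrinsic activity, the ligand Emax relative to the standard agonist Emax.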

Data set [9] deals with T2, Kappa-type opioid receptor. The data set is described as follows: Intrinsic activity at human recombinant KOR expressed in CHO cells at 1 uM by calcium mobilization assay relative to dynorphin A. Type of data set: functional, cell-based.
The target of data set [10] is T1, Mu-type opioid receptor. The data set is described as follows: Agonist activity at human recombinant MOR expressed in CHO cells at 1 uM by calcium mobilization assay. Type of data set: functional, cell-based.

Kappa-type opioid receptor (Cavia porcellus, UniProt P41144), sequence (P41144 whole entry): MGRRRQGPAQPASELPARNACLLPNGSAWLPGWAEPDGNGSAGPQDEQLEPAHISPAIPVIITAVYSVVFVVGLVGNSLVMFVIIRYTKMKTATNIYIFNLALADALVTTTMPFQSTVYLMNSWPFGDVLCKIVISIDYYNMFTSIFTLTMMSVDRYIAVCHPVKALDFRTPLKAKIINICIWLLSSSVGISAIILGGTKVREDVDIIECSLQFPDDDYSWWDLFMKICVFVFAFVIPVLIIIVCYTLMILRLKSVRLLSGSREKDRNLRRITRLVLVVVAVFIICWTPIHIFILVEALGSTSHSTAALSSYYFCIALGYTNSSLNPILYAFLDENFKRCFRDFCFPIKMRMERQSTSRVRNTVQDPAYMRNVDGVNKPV
Delta-type opioid receptor, sequence (P33533 whole entry): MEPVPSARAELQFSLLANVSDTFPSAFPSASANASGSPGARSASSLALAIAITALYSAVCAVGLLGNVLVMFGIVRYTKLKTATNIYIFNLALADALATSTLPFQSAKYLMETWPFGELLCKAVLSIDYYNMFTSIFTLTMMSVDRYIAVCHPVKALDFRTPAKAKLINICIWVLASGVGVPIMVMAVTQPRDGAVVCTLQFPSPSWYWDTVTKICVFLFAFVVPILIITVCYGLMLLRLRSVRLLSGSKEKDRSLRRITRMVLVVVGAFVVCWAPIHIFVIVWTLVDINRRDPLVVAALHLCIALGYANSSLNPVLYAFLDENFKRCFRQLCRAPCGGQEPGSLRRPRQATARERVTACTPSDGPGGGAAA
T1 sequence (P35372 whole entry): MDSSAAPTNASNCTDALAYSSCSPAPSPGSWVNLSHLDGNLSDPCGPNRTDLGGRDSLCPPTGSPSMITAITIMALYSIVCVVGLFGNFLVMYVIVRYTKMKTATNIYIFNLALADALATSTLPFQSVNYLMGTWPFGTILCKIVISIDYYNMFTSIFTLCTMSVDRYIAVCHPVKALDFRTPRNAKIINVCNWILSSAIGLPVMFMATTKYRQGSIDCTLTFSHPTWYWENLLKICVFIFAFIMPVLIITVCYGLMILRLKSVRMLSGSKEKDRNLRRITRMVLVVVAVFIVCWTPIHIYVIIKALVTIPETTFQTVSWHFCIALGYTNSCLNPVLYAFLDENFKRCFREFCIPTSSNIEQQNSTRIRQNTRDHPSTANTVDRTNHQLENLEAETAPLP
Mu-type opioid receptor (Rattus norvegicus, UniProt P33535), sequence (P33535 whole entry): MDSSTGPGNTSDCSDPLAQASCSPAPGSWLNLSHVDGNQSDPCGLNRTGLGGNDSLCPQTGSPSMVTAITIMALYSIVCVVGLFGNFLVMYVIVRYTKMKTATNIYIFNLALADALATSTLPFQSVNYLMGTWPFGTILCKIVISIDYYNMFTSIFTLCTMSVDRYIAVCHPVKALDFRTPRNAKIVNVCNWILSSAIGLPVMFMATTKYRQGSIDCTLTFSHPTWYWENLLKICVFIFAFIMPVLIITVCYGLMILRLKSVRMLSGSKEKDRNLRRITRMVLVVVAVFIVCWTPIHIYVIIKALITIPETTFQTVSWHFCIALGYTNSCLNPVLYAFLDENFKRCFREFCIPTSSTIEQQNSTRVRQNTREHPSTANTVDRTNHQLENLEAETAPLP

For orientation: Ki means a dissociation constant, usually derived from enzyme kinetics or from competition with a known ligand. A higher Ki goes with weaker binding. The EC50 is the concentration needed to bring the measured effect to its halfway point. On to `NC(=O)[C@H]1CC(F)(F)CN1C(=O)[C@H](Cc1ccccc1)NC(=O)[C@@H]1CCCN1C(=O)[C@@H](N)Cc1ccc(O)cc1`, for which the inhibition constant (Ki) on Mu-type opioid receptor [1] was 0.0133 µM; in data set [5] it was more than 1 µM; in [6], more than 1 µM. For the same molecule, in data set [2], the outcome was inactive. Moreover, the EC50 at Mu-type opioid receptor [3] is 0.0204 µM. In [4], the Retention_time came to 14.22 min.

On to `CC1(C)SSC(C)(C)[C@@H](NC(=O)[C@@H](N)Cc2ccc(O)cc2)C(=O)NCC(=O)N[C@@H](Cc2ccccc2)C(=O)N[C@H]1C(=O)O`, for which the result in [7] was inactive.

Turning to `NC(=O)[C@@H]1CC(F)(F)CN1C(=O)[C@H](Cc1ccccc1)NC(=O)[C@@H]1CC(F)(F)CN1C(=O)[C@@H](N)Cc1ccc(O)cc1`, the values for the Ki (on Mu-type opioid receptor [1]; in data set [5]; in data set [6]) were 0.106 µM, more than 1 µM and more than 1 µM, respectively. Moreover, the result in [2] and in data set [7] was inactive. Further, at Mu-type opioid receptor [3], the EC50 was 0.398 µM. Moreover, in data set [4], the Retention_time was found to be 14.56 min.

As for `C[C@H](NC(=O)[C@@H](N)Cc1ccc(O)cc1)C(=O)N[C@@H](Cc1ccccc1)C(=O)NCC(=O)N[C@@H](Cc1ccc(O)cc1)C(=O)N1CCC[C@H]1C(=O)N[C@@H](CO)C(N)=O`, the result in data set [7] was inactive.

Turning to `NC(=O)[C@H]1CC(F)(F)CN1C(=O)[C@H](Cc1ccccc1)NC(=O)[C@@H]1CC(F)(F)CN1C(=O)[C@@H](N)Cc1ccc(O)cc1`, the results for the Ki (at Mu-type opioid receptor [1]; in data set [5]; in [6]) were 0.00037 µM, 0.386 µM and more than 1 µM, respectively. Besides, the EC50 was 0.813 µM in data set [8] and 0.00468 µM on Mu-type opioid receptor [3]. Further, in [2], the outcome was inactive. The Intrinsic activity in data set [9] amounted to 0.84. In addition, the Retention_time in data set [4] is 14.99 min.

Turning to `NC(=O)[C@@H]1CCCN1C(=O)[C@H](Cc1ccccc1)NC(=O)[C@H]1CC(F)(F)CN1C(=O)[C@@H](N)Cc1ccc(O)cc1`, the Ki (at Mu-type opioid receptor [1]; in data set [5]; in data set [6]) was more than 1 µM in each case. Besides, the result (in [2]; in data set [7]; at Mu-type opioid receptor [10]) was inactive. In [4], this molecule yielded a Retention_time of 14.1 min.

With `NC(=O)[C@@H]1CCCN1C(=O)[C@H](Cc1ccccc1)NC(=O)[C@@H]1CCCN1C(=O)[C@@H](N)Cc1ccc(O)cc1` [MORPHICEPTIN] (H-YPFP-NH2), the Ki is 0.0364 µM on Mu-type opioid receptor [1], more than 1 µM in [5] and more than 1 µM in data set [6]. Further, the result in data set [2] and in [7] was inactive. On Mu-type opioid receptor [3], the concentration giving a half-maximal response (EC50) was 0.741 µM.
